Bioassay records as filed in PubChem.
CCR6 antagonist = antagonists of human CCR6 receptor; P51684; CHO-K1 CCR6 PathHunter beta-arrestin, luminescence, CCL20-stimulated; inhibition, % at 20 µM; 0.49% of 340,000 active;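 active = compounds whose inhibition of the agonist-driven luminescence signal at 20 µM reaches about 50%, limit read from the data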;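 note: cells stimulated with CCL20 at 14 nM final; plate controls were DMSO with CCL20 for no effect and DMSO without agonist for full effect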
CXCR6 inh = inhibitors of human CXCR6 receptor. CHO-K1 PathHunter CXCR6 beta-arrestin, luminescence. inhibition, % at 20 µM. 0.36% of 360,000 active. AID 602244; in the data active = inhibition above about 34%, passing the limit was not always enough;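 note: antagonist mode with CXCL16 agonist at 10 nM final; 0% = 10 nM CXCL16 with DMSO and 100% = unstimulated wells without agonist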
Target sequence (O00574 whole entry, looked up): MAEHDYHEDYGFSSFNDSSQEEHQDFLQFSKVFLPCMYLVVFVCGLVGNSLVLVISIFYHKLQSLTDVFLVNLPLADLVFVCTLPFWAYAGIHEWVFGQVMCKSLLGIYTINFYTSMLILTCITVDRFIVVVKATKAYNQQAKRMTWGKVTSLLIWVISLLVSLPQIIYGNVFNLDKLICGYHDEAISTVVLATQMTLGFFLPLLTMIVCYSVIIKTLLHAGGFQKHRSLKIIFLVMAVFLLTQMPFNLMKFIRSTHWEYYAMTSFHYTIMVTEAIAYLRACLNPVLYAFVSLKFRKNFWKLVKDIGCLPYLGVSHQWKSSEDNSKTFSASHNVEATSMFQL
A3A deaminase = blocks human APOBEC3A ssDNA deamination; P31941; recombinant A3A, FAM/TAMRA ssDNA deamination fluorescence; inhibition, % at 20 µM; 0.41% of 330,000 active;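 active = at least 40% inhibition at 20 µM here, with at most 30% in a related deaminase screen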;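 note: plate controls were A3A with DMSO for no effect and wells lacking A3A enzyme for full effect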
Target sequence (P31941 whole entry, looked up): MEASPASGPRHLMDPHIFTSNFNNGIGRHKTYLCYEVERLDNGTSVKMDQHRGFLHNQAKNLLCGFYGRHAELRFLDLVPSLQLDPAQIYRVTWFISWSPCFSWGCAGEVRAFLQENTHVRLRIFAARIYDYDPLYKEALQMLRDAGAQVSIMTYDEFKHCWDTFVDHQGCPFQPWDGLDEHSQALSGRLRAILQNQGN
APJ ag = agonists of human APJ apelin receptor; P35414; CHO-K1 APJ PathHunter beta-arrestin, luminescence; 0% DMSO wells, 100% apelin; activation, % at 20 µM; 0.11% of 330,000 active; AID 2520;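 active = activation more than six SD over the plate average, tested at 20 µM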;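 note: 0% = DMSO alone and 100% = apelin-13 at 10 nM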
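Test system: CHO-K1 APJ beta-arrestin complementation cell line. Amount: cell density 1000 per well. Controls: DMSO negative, 10 nM Apelin-13 positive. Signal: luminescent beta-gal fragment complementation, chemiluminescent substrate. Read-out basis: agonist-driven arrestin binding to APJ. Timing: compound stimulation 90 min at 25 °C, detection 60 min.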
A3G deaminase = inhibitors of human APOBEC3G DNA deaminase; Q9HC16; recombinant A3G, ssDNA deamination FAM/TAMRA fluorescence; inhibition, % at 20 µM; 0.28% of 330,000 active; AID 493012;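 active = inhibition of at least 40% at 20 µM, with no more than 30% in the related APOBEC3A deaminase screen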;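 note: plate controls were DMSO wells with A3G for no effect and wells lacking A3G enzyme for full effect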
APJ antag = antagonists of human APJ apelin receptor; P35414; CHO-K1 APJ beta-arrestin complementation, luminescence; inhibition, % at 20 µM; 0.32% of 330,000 active;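 active = inhibition above about 40% at 20 µM, limit read from the data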;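 note: cells challenged with 10 nM apelin-13 agonist together with compound; plate controls were apelin-13 plus DMSO wells for no effect and DMSO wells lacking apelin-13 for full effect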
* = called active by the depositor; x = not tested or not shown. The list is not random: actives were taken first. Their share in the collection is about 1.4%.

SMILES	CCR6 antagonist	CXCR6 inh	A3A deaminase	APJ ag	A3G deaminase	APJ antag
CC(=O)N1N=C(c2cccc([N+](=O)[O-])c2)OC1c1ccccc1Cl (stereo unspecified)	50*	32	-1	-11	0	12
O=C(OCn1ncc(Br)c(Br)c1=O)c1ccccc1Cl	43	49*	-2	0	-7	28
CC(/C=N/n1c(-c2ccc(Cl)cc2)n[nH]c1=S)=C\c1ccco1	17	13	13	-2	9	-12
CCn1c(/C=C/c2c[nH]c3ccccc23)nc2ccccc2c1=O	4	11	-3	0	-12	-23
O=C1/C(=C\c2ccc(O)cc2)SC(=S)N1/N=C/c1ccc(O)cc1	66*	47*	2	-7	-1	30
CN(C)c1ccc(C=c2c3ccccc3n3c2cc(-c2ccc(Cl)cc2)[n+]3C)cc1	36	19	x	x	x	x
Cc1nc2ccccc2c(=O)n1/N=C/c1c(O)ccc2ccccc12	19	-7	-2	-2	-3	-8
S=C(N/N=C/c1ccc(Br)cc1)N1CCCCC1	17	-6	-6	-7	-6	11
O=C(N/N=C/c1cc(Br)cc(Br)c1O)c1cccc(N2CCCC2=O)c1	54*	-20	-1	0	-4	-23
O=C1c2ccccc2-c2onc3ccc(Oc4ccccc4)c1c23	42	41*	-76	16	-111	-6
COC(=O)C1=C(C(=O)OC)SC(=C2C(=S)C(C)(C)N(C(=O)C(C)C)c3ccccc32)S1	53*	32	5	-5	6	29
CC(=O)OC[C@]12CC[C@H]3[C@@](C)(CC[C@H]4C(C)(C)CCC[C@]34C)[C@@H]1C[C@H](C1=CC(=O)O[C@@H]1OC(C)=O)O2	x	x	9	11*	4	0
CC(C)Oc1cc(F)ccc1-c1cc(C(=O)NCCc2ccncc2)[nH]n1	x	0	x	x	x	x
CC(C)(C=O)C1=CC(=O)c2ccccc2C1=O	103*	100*	x	x	x	x
COC(=O)C1=C(C)N(Cc2ccc(C)cc2)C(=O)/C1=C\c1ccc(O)c(OC)c1	34	36*	2	-1	-1	14
Nc1n[nH]c(C2CCCCC2)n1	9	2	6	-1	5	18
O=C1/C(=C/c2ccc(O)c(O)c2)SC(=S)N1Nc1ccccc1	61*	51*	x	x	x	x
CC(=O)N1CCCc2cc(S(=O)(=O)CCC(=O)N3CCN(c4cccc(C)c4)C(C)C3)ccc21 (stereo unspecified)	7	-4	0	-2	-5	-2
O=S(=O)(NCc1cccnc1)c1ccc2ccccc2c1	0	-8	-3	-1	-8	-20
CCc1nc2oc3ccc(C)cc3c(=O)c2cc1C(=O)OC	18	6	x	x	x	x
Cc1cc(C)c2c(=O)n3c(nc2c1)C(Cc1ccccc1)NC(=O)c1cc2ccccc2cc1-3 (stereo unspecified)	x	0	x	x	x	x
Cc1c(C#N)c(O)n(C)c(=O)c1N=Nc1ccc(S(N)(=O)=O)cc1	52*	25	x	x	x	x
N#C/C(=N\Nc1ccc([N+](=O)[O-])cc1)C(N)=S	69*	53*	6	-10	6	69*
Cc1nc2ccc(C(=O)N/N=C/c3cc([N+](=O)[O-])ccc3O)cc2[nH]1	59*	10	0	-3	-4	20
O=C(/C=C/c1ccccc1)NNc1ccc(Cl)cc1	12	7	-2	-8	-10	62*
SMILES	CCR6 antagonist	CXCR6 inh	A3A deaminase	APJ ag	A3G deaminase	APJ antag
O=[N+]([O-])c1cccc(C=NNc2ccc3ccccc3n2)c1O	60*	37*	x	x	x	x
COc1ccc(N2CSC3=C(C#N)C(c4cc(OC)c(OC)cc4OC)CC(=O)N3C2)c(OC)c1 (stereo unspecified)	-10	-8	34	25*	18	-16
COC(=O)c1ccc(NC(=O)C(=O)c2cn(CC(=O)N3CCOCC3)c3ccccc23)cc1	5	4	-6	1	-8	-3
CC(=O)NN1C(=O)/C(=C\c2ccc(O)cc2)SC1=S	50	32	-3	-8	-7	35
CC(=O)Nc1ccc(NCC(=O)c2ccccc2)cc1	28	51*	-5	0	-9	11
Cc1cc(C)nc(SCc2cc(=O)c(OC(=O)c3ccc(Cl)c([N+](=O)[O-])c3)co2)n1	13	21	-2	1	-5	58*
C=CC(=O)N1C/C(=C/c2ccccc2)C(=O)/C(=C\c2ccccc2)C1	64*	38*	x	x	x	x
COc1ccc(/C=N\NC(=O)CNC(=O)C(c2ccccc2)c2ccccc2)cc1[N+](=O)[O-]	15	2	-3	-3	-10	-5
Fc1ccc(CNC(=S)Nc2ccc(Cl)cc2Cl)cc1	-7	-3	-1	-2	-6	13
C=C(CN(C)C)C(=O)c1ccc(OC2OC(COC(C)=O)C(OC(C)=O)C(OC(C)=O)C2OC(C)=O)cc1 (stereo unspecified)	100*	90*	x	x	x	x
CCOC(=O)c1c(NC(=O)C(NCCN(C)C)c2ccccc2)sc2c1CCCC2 (stereo unspecified)	54*	31	-7	-7	-9	35
Cc1cccc(N2CCN(C(=O)Cn3sc4nc(C)cc(C)c4c3=O)CC2C)c1 (stereo unspecified)	72*	8	-4	8	53*	6
O=C(Cc1c(F)cccc1Cl)Nc1cccc(S(=O)(=O)NC2=NCCCCC2)c1	10	-6	3	-1	5	13
COc1ccc2c(C=O)c[nH]c2c1	-8	-2	0	1	2	0
COc1cc(N(C)C)ccc1C=c1c2ccccc2n2c1cc(-c1ccccc1)[n+]2C	65*	60*	x	x	x	x
CCOC(=O)C1CCCN(c2c(NCCCN(CC)c3ccccc3)c(=O)c2=O)C1 (stereo unspecified)	-4	-1	-3	-1	-2	-13
C=CCn1c(CNC(=O)c2cccs2)nnc1SCC(=O)c1ccc(Br)cc1	-7	-5	1	0	-2	-3
COc1ccc(/C=c2\sc3nc(=O)c(C)nn3c2=O)c(OC)c1	83*	1	-4	-3	-16	4
O=C(O)CCN1C(=O)/C(=C\c2ccc(-c3nc4ccccc4s3)o2)SC1=S	53*	38	20	-2	17	3
CN(C)S(=O)(=O)n1cc(/C=C(\NC(=O)c2ccccc2F)C(=O)N2CCOCC2)c2ccccc21	0	7	-6	-5	-7	14
COc1ccc(N2N=NN(C(C)C)C2=C(Cl)c2nnnn2-c2ccc(OC)cc2)cc1	5	-11	x	x	x	x
CC(C)[C@@H]1Cc2[nH]c(=S)[nH]c(=O)c2[C@H](CCc2ccccc2)O1	x	-3	x	x	x	x
CC1CC(C)CN(C(=O)CN2C(=O)NC(c3ccccc3)(c3ccccc3)C2=O)C1 (stereo unspecified)	-1	2	-1	-3	-3	15
C/C(=N\Nc1ncnc2sc(C)c(C)c12)c1ccccn1	-27	-23	0	1	-4	47*
O=C1Nc2ccccc2C1=Nc1ccc(Cl)cc1	65*	33	x	x	x	x
Cc1cc(N(C)/N=C/c2ccccc2O)nc(-c2ccccc2O)n1	56*	42*	-4	-1	-7	12
COc1cc(/C=C2\SC(c3ccccc3)=NC2=O)cc(Cl)c1O	74*	37	x	x	x	x
